Calls of active or inactive are those of the source. The calls are words filed in the database; no cut-off is given here.
Legend:
[1] = biological target: T1, Mast/stem cell growth factor receptor Kit (Homo sapiens, UniProt P10721); conditions: 1 uM
[2] = biological target: Tyrosine-protein kinase ABL1 (Homo sapiens, UniProt P00519); assay: Inhibition of C-terminal His-tagged human ABL1 expressed in baculovirus infected SF9 cells assessed as residual activity at 1 uM using Tyr 02 peptide as substrate measured after 1 hr by FRET based Z'Lyte assay relative to control
Chain of Tyrosine-protein kinase ABL1 (P00519 whole entry, the tested form may be a part): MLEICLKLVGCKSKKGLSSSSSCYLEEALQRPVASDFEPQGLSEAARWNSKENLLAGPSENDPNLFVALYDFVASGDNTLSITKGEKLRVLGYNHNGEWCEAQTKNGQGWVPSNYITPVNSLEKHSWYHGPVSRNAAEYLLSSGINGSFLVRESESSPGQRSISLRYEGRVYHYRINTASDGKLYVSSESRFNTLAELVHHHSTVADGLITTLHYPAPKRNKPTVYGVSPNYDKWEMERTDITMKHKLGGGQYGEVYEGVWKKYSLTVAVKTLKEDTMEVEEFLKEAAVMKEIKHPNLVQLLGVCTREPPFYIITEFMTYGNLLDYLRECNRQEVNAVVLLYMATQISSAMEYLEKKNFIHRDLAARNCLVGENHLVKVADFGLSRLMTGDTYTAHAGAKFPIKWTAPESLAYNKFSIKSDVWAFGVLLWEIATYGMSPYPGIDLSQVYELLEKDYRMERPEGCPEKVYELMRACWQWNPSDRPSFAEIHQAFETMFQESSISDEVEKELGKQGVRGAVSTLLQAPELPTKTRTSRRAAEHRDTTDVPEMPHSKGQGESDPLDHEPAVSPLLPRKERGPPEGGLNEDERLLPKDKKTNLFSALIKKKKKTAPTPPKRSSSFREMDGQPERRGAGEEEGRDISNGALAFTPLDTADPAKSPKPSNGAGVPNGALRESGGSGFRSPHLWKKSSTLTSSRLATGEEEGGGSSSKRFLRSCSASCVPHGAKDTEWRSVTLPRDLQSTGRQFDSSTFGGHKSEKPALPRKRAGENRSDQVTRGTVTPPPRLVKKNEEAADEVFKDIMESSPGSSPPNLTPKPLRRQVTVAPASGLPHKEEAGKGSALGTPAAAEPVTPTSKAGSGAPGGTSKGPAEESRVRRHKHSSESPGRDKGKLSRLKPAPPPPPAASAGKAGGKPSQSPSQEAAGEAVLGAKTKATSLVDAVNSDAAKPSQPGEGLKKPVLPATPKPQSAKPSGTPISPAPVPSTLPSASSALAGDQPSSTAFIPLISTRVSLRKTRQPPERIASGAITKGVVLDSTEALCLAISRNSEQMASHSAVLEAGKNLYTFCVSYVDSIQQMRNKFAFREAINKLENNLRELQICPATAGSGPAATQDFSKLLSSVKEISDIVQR

[3] = biological target: Tyrosine-protein kinase Lck (Homo sapiens, UniProt P06239); assay: Inhibition of recombinant C-terminal His-tagged human LCK cytoplasmic domain expressed in baculovirus expression system measured after 1 hr by FRET based Z'Lyte assay
Chain of Tyrosine-protein kinase Lck (P06239 whole entry, the tested form may be a part): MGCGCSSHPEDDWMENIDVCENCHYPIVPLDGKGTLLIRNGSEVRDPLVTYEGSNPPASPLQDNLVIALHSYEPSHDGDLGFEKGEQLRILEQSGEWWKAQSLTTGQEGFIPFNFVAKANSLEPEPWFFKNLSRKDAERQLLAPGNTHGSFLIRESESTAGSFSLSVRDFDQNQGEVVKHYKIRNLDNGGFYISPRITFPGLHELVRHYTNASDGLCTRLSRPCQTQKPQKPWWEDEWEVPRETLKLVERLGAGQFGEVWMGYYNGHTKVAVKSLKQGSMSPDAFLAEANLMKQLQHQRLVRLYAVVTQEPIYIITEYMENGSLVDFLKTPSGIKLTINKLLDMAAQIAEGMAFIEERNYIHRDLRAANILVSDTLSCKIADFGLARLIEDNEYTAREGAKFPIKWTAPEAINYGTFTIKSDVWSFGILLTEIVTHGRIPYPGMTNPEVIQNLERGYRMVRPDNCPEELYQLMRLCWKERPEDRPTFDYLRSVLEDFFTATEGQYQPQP
Summary of the method: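 Z'-LYTE FRET biochemical kinase assay run by Invitrogen on selected kinases identified from binding profiling; IC50 from dose-response.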

[4] = biological target: Platelet-derived growth factor receptor alpha (Homo sapiens) (UniProt P16234); assay: Inhibition of Tel-fused PDGFR-alpha (unknown origin) expressed in BAF3 cells assessed as growth inhibition measured after 72 hrs by CellTiter-Glo or CCK8 assay; assay type: cell-based
Chain of Platelet-derived growth factor receptor alpha (Homo sapiens) (P16234 whole entry, the tested form may be a part): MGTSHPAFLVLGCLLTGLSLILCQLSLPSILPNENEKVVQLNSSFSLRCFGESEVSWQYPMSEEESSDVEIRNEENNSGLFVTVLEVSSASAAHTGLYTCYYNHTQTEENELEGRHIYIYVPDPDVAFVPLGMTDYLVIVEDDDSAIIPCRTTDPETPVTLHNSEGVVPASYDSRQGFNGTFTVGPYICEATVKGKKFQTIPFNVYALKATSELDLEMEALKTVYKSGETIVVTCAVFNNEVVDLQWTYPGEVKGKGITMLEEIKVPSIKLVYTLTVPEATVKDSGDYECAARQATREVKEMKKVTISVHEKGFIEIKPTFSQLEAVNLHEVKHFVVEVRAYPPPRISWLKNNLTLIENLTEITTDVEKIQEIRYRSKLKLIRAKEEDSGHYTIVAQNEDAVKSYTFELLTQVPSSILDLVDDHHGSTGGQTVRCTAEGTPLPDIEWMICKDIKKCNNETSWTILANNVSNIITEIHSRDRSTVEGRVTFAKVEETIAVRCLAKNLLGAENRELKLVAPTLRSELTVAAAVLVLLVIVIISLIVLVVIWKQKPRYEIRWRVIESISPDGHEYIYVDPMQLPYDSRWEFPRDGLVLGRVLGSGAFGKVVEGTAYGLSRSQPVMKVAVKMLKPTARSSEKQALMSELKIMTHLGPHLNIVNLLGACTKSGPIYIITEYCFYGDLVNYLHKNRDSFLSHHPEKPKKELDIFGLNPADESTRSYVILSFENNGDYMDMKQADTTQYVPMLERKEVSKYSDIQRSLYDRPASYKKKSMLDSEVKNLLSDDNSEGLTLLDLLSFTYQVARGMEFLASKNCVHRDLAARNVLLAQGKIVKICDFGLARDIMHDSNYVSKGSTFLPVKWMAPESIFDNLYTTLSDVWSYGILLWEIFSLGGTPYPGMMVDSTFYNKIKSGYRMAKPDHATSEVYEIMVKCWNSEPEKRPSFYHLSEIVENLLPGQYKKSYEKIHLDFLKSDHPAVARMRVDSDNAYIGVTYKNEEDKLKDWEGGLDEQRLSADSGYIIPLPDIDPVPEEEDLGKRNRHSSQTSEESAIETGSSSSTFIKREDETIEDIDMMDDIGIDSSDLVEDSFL
Summary of the method: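 BaF3 lines were made by retroviral transduction with kinase-fusion MSCV vectors packaged in HEK293T cells. Cells were selected with puromycin for 48 h, then selected again without IL-3 so growth depends on the introduced kinase. […] They were seeded at 1 to 2.5×10^4 cells/mL with compound dilutions and incubated 72 h. Viability was read by CellTiter-Glo luminescence or CCK-8 absorbance (450/655 nm), normalized to DMSO control; GI50 was curve-fitted from triplicate tests.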

[5] = biological target: T1, Mast/stem cell growth factor receptor Kit; assay: Inhibition of c-KIT autophosphorylation at Y703 in human GISTT1 cells at 0.03 to 10 uM measured after 2 hrs by immunoblotting; assay type: cell-based
Summary of the method: (§1)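 After an ice-cold PBS wash, cells were lysed in RIPA buffer (50 mM Tris pH 8.0) with protease and phosphatase inhibitors, and protein was quantified by BCA. Lysates were run on SDS-PAGE, transferred to PVDF and blocked in 5% milk/TBST. Phospho- and total proteins were probed by immunoblot with ECL detection; β-actin served as loading control.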

[6] = biological target: T1, Mast/stem cell growth factor receptor Kit; assay: Inhibition of c-KIT mediated signaling pathways assessed as reduction in S6 phosphorylation at S235/236 in human GISTT1 cells at 0.03 to 10 uM measured after 2 hrs by immunoblotting; assay type: cell-based
Summary of the method: as §1

[7] = Cell cycle arrest in human GIST882 cells assessed as accumulation at G0/G1 phase at 0.3 uM after 48 hrs by propidium iodide/RNase staining based flow cytometry; assay type: functional
Summary of the method: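 Cells were exposed to serially diluted compound, then fixed in cold 70% ethanol overnight at -20 °C. They were stained with PI/RNase buffer for DNA-content cell-cycle analysis.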

[8] = AUC (0 to infinity) in Sprague-Dawley rat at 1 mg/kg, iv; assay type: ADME, organism-based; set-up: dose 1 mg/kg, route intravenous, time infinity; conditions: in vivo
Summary of the method: (§2)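 Male Sprague-Dawley rats aged six to eight weeks were fasted overnight and then dosed iv or orally. Blood (~0.2 mL) was drawn from the jugular vein into heparin and kept on ice. Sampling was at 1 min to 8 h for iv and 5 min to 24 h for oral. Plasma was separated by centrifugation at 2-8 °C and stored at -80 °C until analysis.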

[9] = Half life in Sprague-Dawley rat at 1 mg/kg, iv; assay type: ADME, organism-based; conditions: in vivo
Summary of the method: as §2

[10] = AUC (0 to t) in Sprague-Dawley rat at 10 mg/kg, po; assay type: ADME, organism-based; conditions: in vivo
Summary of the method: as §2

[11] = Cmax in Sprague-Dawley rat at 10 mg/kg, po; assay type: ADME, organism-based; set-up: dose 10 mg/kg, route oral; conditions: in vivo
Summary of the method: as §2

T1 sequence (P10721 whole entry): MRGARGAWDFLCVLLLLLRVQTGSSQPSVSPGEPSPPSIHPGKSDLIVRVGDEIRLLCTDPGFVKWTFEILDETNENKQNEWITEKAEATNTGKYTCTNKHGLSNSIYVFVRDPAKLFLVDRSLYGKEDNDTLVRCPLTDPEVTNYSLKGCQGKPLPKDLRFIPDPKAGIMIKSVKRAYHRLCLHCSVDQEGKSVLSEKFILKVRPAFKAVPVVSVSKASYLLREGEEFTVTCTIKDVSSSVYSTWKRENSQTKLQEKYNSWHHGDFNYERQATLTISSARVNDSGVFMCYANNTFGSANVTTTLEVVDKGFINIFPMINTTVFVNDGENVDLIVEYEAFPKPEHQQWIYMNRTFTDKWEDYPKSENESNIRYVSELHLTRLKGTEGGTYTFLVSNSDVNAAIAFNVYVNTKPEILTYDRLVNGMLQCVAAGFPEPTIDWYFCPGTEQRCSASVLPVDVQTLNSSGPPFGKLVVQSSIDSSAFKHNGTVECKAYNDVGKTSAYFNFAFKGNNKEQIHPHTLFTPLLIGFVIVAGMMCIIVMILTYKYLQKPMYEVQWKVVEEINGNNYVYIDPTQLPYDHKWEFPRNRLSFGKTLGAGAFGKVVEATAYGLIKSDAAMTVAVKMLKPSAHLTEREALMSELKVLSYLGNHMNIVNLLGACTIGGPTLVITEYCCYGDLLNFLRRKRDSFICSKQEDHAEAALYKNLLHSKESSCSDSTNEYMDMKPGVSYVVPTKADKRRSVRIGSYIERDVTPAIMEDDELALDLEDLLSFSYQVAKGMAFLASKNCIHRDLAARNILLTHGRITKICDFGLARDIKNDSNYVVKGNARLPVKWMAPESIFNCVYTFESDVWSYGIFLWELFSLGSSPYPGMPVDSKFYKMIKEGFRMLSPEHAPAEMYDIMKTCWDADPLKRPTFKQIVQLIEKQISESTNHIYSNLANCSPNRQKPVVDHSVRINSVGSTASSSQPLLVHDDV

Row | Structure (SMILES) | inhibition [1] | Activity [2] | IC50 [3] | GI50 [4] | inhibition [5] | inhibition [6] | Activity [7] | AUC(0-inf) [8] | half-life [9] | AUC(0-t) [10] | Cmax [11]
1 | Cc1ccc(NC(=O)c2ccc(CN3CCN(C)CC3)cc2)cc1Nc1nccc(-c2cccnc2)n1 [IMATINIB] | Active |  |  |  |  |  |  |  |  |  | 
2 | Cc1ccc(C(=O)N2CCC(Oc3cc(NC(=O)c4ccc(CN5CCN(C)CC5)c(C(F)(F)F)c4)ccc3C)CC2)cn1 |  | 0.3% | 12 nM | 12 nM | Active | Active | Active | 558 ng·h/mL | 2.47 h | 2420 ng·h/mL | 223 ng/mL

Reference: ChEMBL document CHEMBL3877303 (J Med Chem, 2017)
